Results: ChEMBL document CHEMBL1125920, “Synthesis and biological activity of 5-alkyl-1,7,8-trisubstituted-6-fluoroquinoline-3-carboxylic acids” (1991)
Converted amounts (≈) assume the structure as drawn.

Columns and labels:
[1] = test system: Enterobacter cloacae; test: Antibacterial activity against gram negative organism, […] (MA2646); format: functional
[2] = test system: Escherichia coli; test: Antibacterial activity was determined against gram negative organism, E. coli(vogel); format: functional
Outline: (§1)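 MIC by standard microtitration against a panel of 10 representative Gram-negative and Gram-positive organisms; values reported in µg/mL.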

[3] = test system: Klebsiella pneumoniae; test: Antibacterial activity was determined against gram negative organism, K. pneumoniae (MGH-2); format: functional; outline: as §1
[4] = test system: Pseudomonas aeruginosa; test: Antibacterial activity was determined against gram negative organism, Pseudomonas aeruginosa (UI-18); format: functional; outline: as §1
[5] = test system: Bacteria; test: Antibacterial activity was determined against gram negative organism, Providencia rettgeri. (M1771); format: functional; outline: as §1
[6] = test system: Streptococcus pneumoniae; test: Antibacterial activity was determined against gram positive organism, Streptococcus pneumoniae (SV-1); format: functional; outline: as §1
[7] = test system: Enterococcus faecalis; test: Antibacterial activity was determined against gram positive organism, Streptococcus faecalis (MGH-2); format: functional; outline: as §1
[8] = test system: Streptococcus pyogenes; test: Antibacterial activity was determined against gram positive organism, Streptococcus pyogenes (C203); format: functional; outline: as §1
[9] = test system: Staphylococcus aureus; test: Antibacterial activity was determined against gram positive organism, Staphylococcus aureus (H228); format: functional; outline: as §1
[10] = test system: Staphylococcus aureus; test: Antibacterial activity was determined against gram positive organism, Staphylococcus aureus (UC76); format: functional; outline: as §1
[11] = MIC ratio measured as the mean MICs of gram-negative bacteria; format: functional
Outline: (§2)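 Geometric mean of the MICs (µg/mL) over the Gram-negative or the Gram-positive strains of the 10-organism microtitration panel, calculated separately for each class.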

[12] = MIC ratio measured as the mean MICs of gram-positive bacteria; format: functional; outline: as §2
[13] = biological target: DNA gyrase (Escherichia coli) (UniProt P0AES6+P0AES4)

| Structure (SMILES) | MIC [1] | MIC [2] | MIC [3] | MIC [4] | MIC [5] | MIC [6] | MIC [7] | MIC [8] | MIC [9] | MIC [10] | DNA cleavage [13] | Ratio [11] | Ratio [12] |
| --- | --- | --- | --- | --- | --- | --- | --- | --- | --- | --- | --- | --- | --- |
| NC1CCN(c2c(F)cc3c(=O)c(C(=O)O)cn(C4CC4)c3c2Cl)C1 (stereo unspecified) [CLINAFLOXACIN] | 0.025 µg/mL (≈ 0.0683 µM) | 0.025 µg/mL (≈ 0.0683 µM) | 0.025 µg/mL (≈ 0.0683 µM) | 0.05 µg/mL (≈ 0.137 µM) | 0.025 µg/mL (≈ 0.0683 µM) | 0.025 µg/mL (≈ 0.0683 µM) | 0.05 µg/mL (≈ 0.137 µM) | 0.05 µg/mL (≈ 0.137 µM) | 0.025 µg/mL (≈ 0.0683 µM) | 0.013 µg/mL (≈ 0.0355 µM) | 0.5 µg/mL | 0.029 | 0.029 |
| Cc1c(F)c(N2CCNC(C)C2)cc2c1c(=O)c(C(=O)O)cn2-c1ccc(F)cc1F (stereo unspecified) | 0.2 µg/mL (≈ 0.464 µM) | 0.1 µg/mL (≈ 0.232 µM) | 0.4 µg/mL (≈ 0.927 µM) | 1.6 µg/mL (≈ 3.71 µM) | 0.8 µg/mL (≈ 1.85 µM) | 0.05 µg/mL (≈ 0.116 µM) | 0.4 µg/mL (≈ 0.927 µM) | 0.1 µg/mL (≈ 0.232 µM) | 0.1 µg/mL (≈ 0.232 µM) | 0.025 µg/mL (≈ 0.0579 µM) | 1.75 µg/mL | 0.4 | 0.087 |
| CCc1c(F)c(N2CCNCC2)cc2c1c(=O)c(C(=O)O)cn2C1CC1 | 0.8 µg/mL (≈ 2.23 µM) | 0.4 µg/mL (≈ 1.11 µM) | 1.6 µg/mL (≈ 4.45 µM) | 12.5 µg/mL (≈ 34.8 µM) | 6.3 µg/mL (≈ 17.5 µM) | 12.5 µg/mL (≈ 34.8 µM) | > 25 µg/mL | 25 µg/mL (≈ 69.6 µM) | 25 µg/mL (≈ 69.6 µM) | 6.3 µg/mL (≈ 17.5 µM) |  | 1.91 | 16.2 |
| CC1CN(c2cc3c(cc2F)c(=O)c(C(=O)O)cn3-c2ccc(F)cc2F)CCN1 (stereo unspecified) [TEMAFLOXACIN] | 0.05 µg/mL (≈ 0.12 µM) | 0.05 µg/mL (≈ 0.12 µM) | 0.1 µg/mL (≈ 0.24 µM) | 1.6 µg/mL (≈ 3.83 µM) | 0.2 µg/mL (≈ 0.479 µM) | 0.1 µg/mL (≈ 0.24 µM) | 0.2 µg/mL (≈ 0.479 µM) | 0.1 µg/mL (≈ 0.24 µM) | 0.1 µg/mL (≈ 0.24 µM) | 0.025 µg/mL (≈ 0.0599 µM) | 0.75 µg/mL | 0.15 | 0.087 |
| CC1(CN)CCN(c2c(F)cc3c(=O)c(C(=O)O)cn(C4CC4)c3c2F)C1 (stereo unspecified) | 0.025 µg/mL (≈ 0.0662 µM) | 0.05 µg/mL (≈ 0.132 µM) | 0.1 µg/mL (≈ 0.265 µM) |  | 0.2 µg/mL (≈ 0.53 µM) | 0.006 µg/mL (≈ 0.0159 µM) | 0.013 µg/mL (≈ 0.0344 µM) | 0.025 µg/mL (≈ 0.0662 µM) |  | 0.003 µg/mL (≈ 0.00795 µM) | 2.6 µg/mL | 0.1 | 0.095 |
| CCn1cc(C(=O)O)c(=O)c2c(C)c(F)c(N3CCNCC3)c(F)c21 | 0.05 µg/mL (≈ 0.142 µM) | 0.05 µg/mL (≈ 0.142 µM) | 0.2 µg/mL (≈ 0.569 µM) | 1.6 µg/mL (≈ 4.55 µM) | 0.4 µg/mL (≈ 1.14 µM) | 6.3 µg/mL (≈ 17.9 µM) | 3.1 µg/mL (≈ 8.82 µM) | 12.5 µg/mL (≈ 35.6 µM) | 0.8 µg/mL (≈ 2.28 µM) | 0.2 µg/mL (≈ 0.569 µM) | 7.5 µg/mL | 0.2 | 2.08 |
| O=C(O)c1cn(C2CC2)c2c(Cl)c(N3CCNCC3)c(F)cc2c1=O | 0.025 µg/mL (≈ 0.0683 µM) | 0.025 µg/mL (≈ 0.0683 µM) | 0.05 µg/mL (≈ 0.137 µM) | 0.4 µg/mL (≈ 1.09 µM) | 0.1 µg/mL (≈ 0.273 µM) | 0.1 µg/mL (≈ 0.273 µM) | 0.4 µg/mL (≈ 1.09 µM) | 0.2 µg/mL (≈ 0.547 µM) | 0.1 µg/mL (≈ 0.273 µM) | 0.05 µg/mL (≈ 0.137 µM) | 0.5 µg/mL | 0.066 | 0.13 |
| Cc1c(F)c(N2CCNCC2)c(Cl)c2c1c(=O)c(C(=O)O)cn2C1CC1 | 0.05 µg/mL (≈ 0.132 µM) | 0.025 µg/mL (≈ 0.0658 µM) | 0.1 µg/mL (≈ 0.263 µM) | 0.2 µg/mL (≈ 0.527 µM) | 0.2 µg/mL (≈ 0.527 µM) | 0.1 µg/mL (≈ 0.263 µM) | 0.2 µg/mL (≈ 0.527 µM) | 0.2 µg/mL (≈ 0.527 µM) | 0.05 µg/mL (≈ 0.132 µM) | 0.025 µg/mL (≈ 0.0658 µM) | 1.5 µg/mL | 0.087 | 0.087 |
| CCc1c(F)c(N2CCC(N)C2)cc2c1c(=O)c(C(=O)O)cn2C1CC1 (stereo unspecified) | 0.8 µg/mL (≈ 2.23 µM) | 0.4 µg/mL (≈ 1.11 µM) | 1.6 µg/mL (≈ 4.45 µM) | 12.5 µg/mL (≈ 34.8 µM) | 6.3 µg/mL (≈ 17.5 µM) | 1.6 µg/mL (≈ 4.45 µM) | 25 µg/mL (≈ 69.6 µM) | 3.1 µg/mL (≈ 8.63 µM) | 12.5 µg/mL (≈ 34.8 µM) | 3.1 µg/mL (≈ 8.63 µM) |  | 2.09 | 5.45 |

Second part, led by results:

| MIC [1] | MIC [2] | MIC [3] | MIC [4] | MIC [5] | MIC [6] | MIC [7] | MIC [8] | MIC [9] | MIC [10] | DNA cleavage [13] | Structure (SMILES) | Ratio [11] | Ratio [12] |
| --- | --- | --- | --- | --- | --- | --- | --- | --- | --- | --- | --- | --- | --- |
| 0.4 µg/mL (≈ 1.11 µM) | 0.1 µg/mL (≈ 0.277 µM) | 0.4 µg/mL (≈ 1.11 µM) | 3.1 µg/mL (≈ 8.58 µM) | 1.6 µg/mL (≈ 4.43 µM) | 0.2 µg/mL (≈ 0.553 µM) | 0.2 µg/mL (≈ 0.553 µM) | 0.1 µg/mL (≈ 0.277 µM) | 0.2 µg/mL (≈ 0.553 µM) | 0.1 µg/mL (≈ 0.277 µM) | 2.5 µg/mL | CCNCC1CCN(c2cc3c(cc2F)c(=O)c(C(=O)O)cn3CC)C1 (stereo unspecified) | 0.6 | 0.15 |
| 0.05 µg/mL (≈ 0.124 µM) | 0.05 µg/mL (≈ 0.124 µM) | 0.1 µg/mL (≈ 0.248 µM) | 0.8 µg/mL (≈ 1.98 µM) | 0.1 µg/mL (≈ 0.248 µM) | 0.1 µg/mL (≈ 0.248 µM) | 0.4 µg/mL (≈ 0.992 µM) | 0.2 µg/mL (≈ 0.496 µM) | 0.4 µg/mL (≈ 0.992 µM) | 0.05 µg/mL (≈ 0.124 µM) |  | O=C(O)c1cn(-c2ccc(F)cc2F)c2cc(N3CCNCC3)c(F)cc2c1=O | 0.11 | 0.17 |
| 0.05 µg/mL (≈ 0.138 µM) |  |  | 0.4 µg/mL (≈ 1.1 µM) | 0.1 µg/mL (≈ 0.275 µM) | 0.4 µg/mL (≈ 1.1 µM) | 0.4 µg/mL (≈ 1.1 µM) | 0.4 µg/mL (≈ 1.1 µM) | 0.2 µg/mL (≈ 0.55 µM) | 0.1 µg/mL (≈ 0.275 µM) | 1 µg/mL | CC1CN(c2c(F)cc3c(=O)c(C(=O)O)cn(C4CC4)c3c2F)CCN1 (stereo unspecified) | 0.066 | 0.26 |
| 0.05 µg/mL (≈ 0.124 µM) | 0.025 µg/mL (≈ 0.062 µM) | 0.05 µg/mL (≈ 0.124 µM) | 0.4 µg/mL (≈ 0.992 µM) | 0.1 µg/mL (≈ 0.248 µM) | 0.025 µg/mL (≈ 0.062 µM) | 0.1 µg/mL (≈ 0.248 µM) | 0.025 µg/mL (≈ 0.062 µM) | 0.05 µg/mL (≈ 0.124 µM) | 0.013 µg/mL (≈ 0.0322 µM) |  | NC1CCN(c2cc3c(cc2F)c(=O)c(C(=O)O)cn3-c2ccc(F)cc2F)C1 (stereo unspecified) | 0.076 | 0.033 |
